Experimental findings from ChEMBL document CHEMBL4219194, “Diversity-oriented synthesis of pyrazoles derivatives from flavones and isoflavones leads to the discovery of promising reversal agents of fluconazole resistance in Candida albicans” (2018) are described below.

What all share (type): functional
In test [1] the test system is Candida albicans. Put plainly: Potentiation of fluconazole-induced antifungal activity against fluconazole-resistant Candida albicans 28A after 48 hrs by broth microdilution checkerboard method. The method, boiled down: (§1)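 Checkerboard dose-response matrix on strain 28A with gradients of fluconazole and the test compound in RPMI 1640, read after 48 h at 35 °C. MIC80 is taken alone and in combination, and FICI is calculated. Synergy is FICI ≤0.5, indifference >0.5-4, and antagonism >4.0.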

Test [2] concerns Candida albicans. The test is described as follows: Antifungal activity against fluconazole-resistant Candida albicans 28A after 48 hrs by broth microdilution method. In outline:
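Clinical fluconazole-resistant isolates tested in broth microdilution with the compound alone. The endpoint is MIC80, the lowest concentration giving 80% growth inhibition, in µg/mL.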

Test [3] concerns Candida albicans. The test is described as follows: Antifungal activity against Candida albicans SC5314 after 48 hrs by broth microdilution method. The settings on record: SC5314, 48 h. In outline: (§2)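 MIC80 read by broth microdilution, with fluconazole as the positive antifungal agent. Values are reported in µg/mL as means of three independent experiments. Strains: wild-type SC5314 and DSY654, which lacks the Cdr1 and Cdr2 efflux pumps.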
Background: In broth dilution the organism is exposed to a series of concentrations in liquid medium.

Test [4] concerns Candida albicans. Put plainly: Potentiation of fluconazole-induced antifungal activity against fluconazole-resistant Candida albicans 28A assessed as fluconazole MIC80 after 48 hrs by broth microdilution checkerboard method. The method, boiled down: as §1
The test system of test [5] is Candida albicans. The test is described as follows: Antifungal activity against CDR1 and CDR2 efflux pump deficient Candida albicans DSY654 after 48 hrs by broth microdilution method. The following applies: DSY654, 48 h. In outline: as §2
Test [6] deals with Candida albicans. Put plainly: Synergistic antifungal activity against fluconazole-resistant Candida albicans 28A after 48 hrs in presence of fluconazole by broth microdilution checkerboard method. In outline: as §1

Values after ≈ are worked out from the molar mass of the structure shown.

In general, MIC80 refers to the lowest concentration that inhibits either 80% of growth or 80% of the strains tested, depending on the study. Take `COc1ccc(-c2c[nH]nc2-c2ccc(O)cc2O)cc1`: the “fractional inhibitory concentration index (FICI)” value in the test with Candida albicans [1] amounted to 2. For the same compound, the MIC80 in the test with Candida albicans [2], against Candida albicans [3], in the test with Candida albicans [4], with Candida albicans [5] and in the test on Candida albicans [6] was over 128 µg/mL throughout.
`Oc1ccccc1-c1cc(-c2ccccc2)[nH]n1`: the “fractional inhibitory concentration index (FICI)” value with Candida albicans [1] worked out at 0.266. Also, the MIC80 with Candida albicans [2] worked out at 64 µg/mL (≈ 271 µM); in the test with Candida albicans [3], 16 µg/mL (≈ 67.7 µM); in the test on Candida albicans [4], 2 µg/mL; in the test on Candida albicans [5] it was 8 µg/mL (≈ 33.9 µM); with Candida albicans [6], 16 µg/mL.
`COc1ccc(C2=CC(c3c(O)cc(OC)cc3OC)=NCCN2)cc1`: the “fractional inhibitory concentration index (FICI)” value in the test on Candida albicans [1] is 2. The MIC80 is over 128 µg/mL against Candida albicans [2]; over 128 µg/mL in the test with Candida albicans [3]; over 128 µg/mL in the test with Candida albicans [4]; 16 µg/mL (≈ 45.1 µM) against Candida albicans [5]; over 128 µg/mL in the test with Candida albicans [6].
Take `COc1ccc(-c2cn[nH]c2-c2c(O)cc(O)cc2O)cc1`: in the test with Candida albicans [1], the “fractional inhibitory concentration index (FICI)” value came to 2. Besides, the MIC80 in the test on Candida albicans [2], with Candida albicans [3], in the test with Candida albicans [4], with Candida albicans [5] and with Candida albicans [6] was over 128 µg/mL each time.
Take `Oc1ccc(C2=NCCNC(c3ccccc3)=C2)c(O)c1O`: the “fractional inhibitory concentration index (FICI)” value in the test on Candida albicans [1] worked out at 2. Further, the MIC80 with Candida albicans [2] was over 128 µg/mL; against Candida albicans [3] it was over 128 µg/mL; in the test with Candida albicans [4], over 128 µg/mL; with Candida albicans [5], 32 µg/mL (≈ 108 µM); in the test with Candida albicans [6], over 128 µg/mL.
Regarding `Oc1ccccc1C1=NCCNC(c2ccccc2)=C1`, the “fractional inhibitory concentration index (FICI)” value in the test on Candida albicans [1] came out at 2. Further, the MIC80 against Candida albicans [2], against Candida albicans [3], in the test on Candida albicans [4], against Candida albicans [5] and in the test with Candida albicans [6] was over 128 µg/mL throughout.
`OCCn1nc(-c2ccccc2)cc1-c1ccccc1O`: in the test with Candida albicans [1], the “fractional inhibitory concentration index (FICI)” value amounted to 2. The MIC80 in the test on Candida albicans [2] was over 128 µg/mL; against Candida albicans [3], over 128 µg/mL; in the test with Candida albicans [4], over 128 µg/mL; against Candida albicans [5], 8 µg/mL (≈ 28.5 µM); in the test on Candida albicans [6] it was over 128 µg/mL.
For `COc1ccc(-c2cn[nH]c2-c2c(O)cc(OC)cc2OC)cc1`, the “fractional inhibitory concentration index (FICI)” value with Candida albicans [1] came out at 2. The MIC80 in the test with Candida albicans [2], in the test on Candida albicans [3], with Candida albicans [4], against Candida albicans [5] and in the test on Candida albicans [6] was over 128 µg/mL throughout.
As for `Oc1cc(O)c(-c2cc(-c3ccccc3)n[nH]2)c(O)c1`, the “fractional inhibitory concentration index (FICI)” value in the test with Candida albicans [1] is 0.078. Moreover, the MIC80 with Candida albicans [2] is over 128 µg/mL; in the test on Candida albicans [3] it was over 128 µg/mL; in the test with Candida albicans [4], 2 µg/mL; in the test with Candida albicans [5], over 128 µg/mL; in the test on Candida albicans [6] it was 8 µg/mL.
On to `COc1ccc(-c2cc(-c3ccccc3)[nH]n2)c(O)c1OC`, for which the “fractional inhibitory concentration index (FICI)” value in the test on Candida albicans [1] was found to be 2. The MIC80 in the test on Candida albicans [2], in the test on Candida albicans [3], in the test on Candida albicans [4], against Candida albicans [5] and with Candida albicans [6] was over 128 µg/mL in each case.
As to `CCn1cc(-c2ccc(OC)cc2)c(-c2ccc(O)cc2O)n1`, in the test on Candida albicans [1], the “fractional inhibitory concentration index (FICI)” value is 2. For the same compound, the MIC80 in the test with Candida albicans [2], against Candida albicans [3], in the test with Candida albicans [4], with Candida albicans [5] and with Candida albicans [6] was over 128 µg/mL throughout.
On to `Oc1ccc(-c2cn[nH]c2-c2ccc(O)cc2O)cc1`, for which, in the test on Candida albicans [1], the “fractional inhibitory concentration index (FICI)” value turned out to be 2. Further, the MIC80 against Candida albicans [2], against Candida albicans [3], in the test on Candida albicans [4], against Candida albicans [5] and in the test on Candida albicans [6] was over 128 µg/mL each time.
For `COc1ccc(-c2cnn(-c3ccccc3)c2-c2ccc(O)cc2O)cc1`, in the test on Candida albicans [1], the “fractional inhibitory concentration index (FICI)” value came to 0.141. Moreover, the MIC80 in the test on Candida albicans [2] was over 128 µg/mL; against Candida albicans [3], over 128 µg/mL; in the test with Candida albicans [4], 2 µg/mL; in the test on Candida albicans [5], over 128 µg/mL; in the test on Candida albicans [6], 16 µg/mL.
With `CCn1ncc(-c2ccc(OC)cc2)c1-c1ccc(O)cc1O`, the “fractional inhibitory concentration index (FICI)” value in the test with Candida albicans [1] is 0.266. Moreover, the MIC80 with Candida albicans [2] was over 128 µg/mL; against Candida albicans [3], over 128 µg/mL; in the test on Candida albicans [4], 2 µg/mL; with Candida albicans [5] it was over 128 µg/mL; in the test on Candida albicans [6] it was 32 µg/mL.
On to `COc1ccc(-c2cnn(-c3ccc(OC)cc3)c2-c2ccc(O)cc2O)cc1`, for which the “fractional inhibitory concentration index (FICI)” value with Candida albicans [1] is on record as 2. The MIC80 with Candida albicans [2], against Candida albicans [3], in the test on Candida albicans [4], against Candida albicans [5] and with Candida albicans [6] was over 128 µg/mL in each case.
Consider `COc1ccc(C2=NCCNC(c3ccccc3)=C2)c(O)c1OC`, for which the “fractional inhibitory concentration index (FICI)” value in the test on Candida albicans [1] was determined as 2. Further, the MIC80 against Candida albicans [2], with Candida albicans [3], in the test on Candida albicans [4], in the test with Candida albicans [5] and in the test with Candida albicans [6] was over 128 µg/mL in each case.
Turning to `Oc1ccc(-c2cc(-c3ccccc3)n[nH]2)c(O)c1O`, the “fractional inhibitory concentration index (FICI)” value with Candida albicans [1] was found to be 2. The MIC80 with Candida albicans [2] was over 128 µg/mL; in the test with Candida albicans [3], 8 µg/mL (≈ 29.8 µM); with Candida albicans [4], over 128 µg/mL; in the test on Candida albicans [5], 8 µg/mL (≈ 29.8 µM); with Candida albicans [6] it was over 128 µg/mL.
As for `Oc1ccccc1-c1cc(-c2ccccc2)nn1-c1ccccc1`, the “fractional inhibitory concentration index (FICI)” value in the test with Candida albicans [1] is given as 1.016. Further, the MIC80 was 128 µg/mL (≈ 410 µM) with Candida albicans [2]; 128 µg/mL (≈ 410 µM) against Candida albicans [3]; 2 µg/mL in the test with Candida albicans [4]; 8 µg/mL (≈ 25.6 µM) in the test on Candida albicans [5]; 128 µg/mL with Candida albicans [6].
For the compound `Oc1ccc(-c2cn[nH]c2-c2c(O)cc(O)cc2O)cc1`, in the test on Candida albicans [1], the “fractional inhibitory concentration index (FICI)” value was found to be 2. In addition, the MIC80 in the test on Candida albicans [2], in the test with Candida albicans [3], in the test on Candida albicans [4], against Candida albicans [5] and in the test with Candida albicans [6] was over 128 µg/mL in each case.
For the compound `COc1cc(O)c(C2=NCCNC(c3ccccc3)=C2)c(OC)c1`, the “fractional inhibitory concentration index (FICI)” value in the test on Candida albicans [1] is 0.266. For the same compound, the MIC80 was 128 µg/mL (≈ 395 µM) against Candida albicans [2]; 128 µg/mL (≈ 395 µM) in the test on Candida albicans [3]; 2 µg/mL in the test with Candida albicans [4]; 8 µg/mL (≈ 24.7 µM) in the test with Candida albicans [5]; 32 µg/mL in the test on Candida albicans [6].
For the compound `Oc1ccc(-c2cc(-c3c(O)cc(O)cc3O)[nH]n2)cc1`, in the test on Candida albicans [1], the “fractional inhibitory concentration index (FICI)” value came out at 0.012. For the same compound, the MIC80 against Candida albicans [2] is over 128 µg/mL; against Candida albicans [3] it was over 128 µg/mL; in the test on Candida albicans [4], 0.5 µg/mL; against Candida albicans [5] it was over 128 µg/mL; in the test with Candida albicans [6] it was 1 µg/mL.
Regarding `COc1cc(O)c(-c2cc(-c3ccccc3)[nH]n2)c(OC)c1OC`, the “fractional inhibitory concentration index (FICI)” value in the test with Candida albicans [1] was determined as 0.266. The MIC80 with Candida albicans [2] came to 64 µg/mL (≈ 196 µM); in the test with Candida albicans [3] it was 64 µg/mL (≈ 196 µM); with Candida albicans [4], 2 µg/mL; with Candida albicans [5], 2 µg/mL (≈ 6.13 µM); in the test with Candida albicans [6], 16 µg/mL.
As to `OCC1OC(c2c(O)ccc(-c3n[nH]cc3-c3ccc(O)cc3)c2O)C(O)C(O)C1O` (centres undefined), the “fractional inhibitory concentration index (FICI)” value with Candida albicans [1] amounted to 2. The MIC80 with Candida albicans [2] is over 128 µg/mL; in the test with Candida albicans [3] it was over 128 µg/mL; in the test on Candida albicans [4], over 128 µg/mL; with Candida albicans [5], 16 µg/mL (≈ 37.2 µM); in the test on Candida albicans [6], over 128 µg/mL.
As for `COc1ccc(-c2cc(-c3c(O)cc(OC)cc3OC)[nH]n2)cc1`, the “fractional inhibitory concentration index (FICI)” value with Candida albicans [1] is 2. Also, the MIC80 with Candida albicans [2], in the test on Candida albicans [3], with Candida albicans [4], against Candida albicans [5] and in the test on Candida albicans [6] was over 128 µg/mL throughout.
